Experimental data: ChEMBL document CHEMBL2169785, “Inhibition of Acyl-CoA: cholesterol acyltransferase (ACAT), overexpression of cholesterol transporter gene, and protection of amyloid β (Aβ) oligomers-induced neuronal cell death by tricyclic pyrone molecules” (J Med Chem, 2012)
The source made the active and inactive calls. The calls are words filed in the database; no cut-off is given here.

Key:
[1] = Neuroprotective activity in […] human MC65 cells assessed as protection against APP-induced cell death by MTT assay; format: functional, cell-based
Outline: (§1)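 MC65 neuroblastoma cells carrying a tetracycline-repressible SβC gene (APP C99 fragment); induction causes intraneuronal Aβ oligomer accumulation and cell death after three days. Viability read by MTT. EC50 (median effective concentration for protection) and TD50 (median toxic concentration) derived; TI = TD50/EC50. Triplicate experiments, standard errors calculated.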

[2] = Therapeutic index, ratio of TD50 for human MC65 cells to EC50 for […] human MC65 cells; format: cell-based; conditions: read-out: TI; outline: as §1
[3] = Cytotoxicity against human MC65 cells by MTT assay; format: cell-based; conditions: read-out: TD50 (the source's name); outline: as §1
Huh-7 = experiment: Induction of ABCA1 mRNA expression in human HuH7 cells after 24 hrs; format: functional, cell-based; conditions: Huh-7, 24 h
Outline: (§2)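 Cells (MC65 or Huh-7) incubated 24 h with compound or mock medium. ABCA1 gene expression measured with a Gene Expression Assay and compared with mock-treated cells to derive EC50.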

[4] = Induction of ABCA1 mRNA expression in human MC65 cells after 24 hrs; format: functional, cell-based; conditions: MC65, 24 h; outline: as §2
ACAT = experiment: Therapeutic index, ratio of TD50 for human MC65 cells to IC50 for ACAT activity in human MC65 cells; format: cell-based; conditions: read-out: TI
[5] = biological target: T1, Sterol O-acyltransferase 1 (Homo sapiens, UniProt P35610); experiment: Inhibition of ACAT activity in human MC65 cells using NBD-cholesterol staining after 24 hrs by fluorescence assay
T1 sequence (P35610 whole entry): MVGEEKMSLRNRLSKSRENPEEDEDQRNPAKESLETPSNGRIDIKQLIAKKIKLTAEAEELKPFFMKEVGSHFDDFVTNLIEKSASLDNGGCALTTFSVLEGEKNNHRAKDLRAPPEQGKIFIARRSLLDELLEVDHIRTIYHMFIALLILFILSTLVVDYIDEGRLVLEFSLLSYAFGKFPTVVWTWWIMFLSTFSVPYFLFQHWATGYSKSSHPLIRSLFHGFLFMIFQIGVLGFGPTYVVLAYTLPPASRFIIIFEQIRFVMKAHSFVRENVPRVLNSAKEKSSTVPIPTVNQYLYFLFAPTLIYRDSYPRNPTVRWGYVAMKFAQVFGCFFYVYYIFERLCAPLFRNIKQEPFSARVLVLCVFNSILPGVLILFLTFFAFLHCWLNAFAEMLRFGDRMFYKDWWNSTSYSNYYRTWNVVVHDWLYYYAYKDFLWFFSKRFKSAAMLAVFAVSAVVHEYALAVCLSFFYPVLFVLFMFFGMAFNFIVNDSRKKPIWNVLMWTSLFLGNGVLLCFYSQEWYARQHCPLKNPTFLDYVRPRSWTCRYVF

MC65 = experiment: Neuroprotective activity in tetracycline-deprived human MC65 cells assessed as protection against APP-induced cell death up to 50 uM by MTT assay

Row | SMILES | EC50 [1] [µM] | selectivity ratio [2] | CC50 [3] [µM] | EC50 (Huh-7) [µM] | EC50 [4] [µM] | selectivity ratio (ACAT) | IC50 [5] [µM] | Activity (MC65)
1 | Cc1cc2c(c(=O)o1)C=C1CC[C@H](C(C)CNCc3cccc(O)c3)C[C@@H]1O2 (stereo not given in full) | 4.66 | > 10.7 | > 50 |  |  |  |  | 
2 | Cc1cc2c(c(=O)o1)C=C1CC[C@H](C(C)CNCc3ccc(O)c([N+](=O)[O-])c3)C[C@@H]1O2 (mixture of isomers) | 3.85 | > 13 | > 50 |  |  |  |  | 
3 | Cc1cc2c(c(=O)o1)C=C1CC[C@H](C(C)CNCc3c(O)ccc4ccccc34)C[C@@H]1O2 (mixture of isomers) | 0.198 | 133 | 26.4 |  |  |  |  | 
4 | Cc1cc2c(c(=O)o1)C=C1CC[C@H](C(C)CNCc3ccc(OCCO)cc3)C[C@@H]1O2 (mixture of isomers) | 24.5 | > 2.04 | > 50 |  |  |  |  | 
5 | COc1ccc(CNCC(C)[C@H]2CCC3=Cc4c(cc(C)oc4=O)O[C@H]3C2)c2ccccc12 (stereo not given in full) | 0.621 | 24.6 | 15.3 |  |  |  |  | 
6 | COc1cc(CNCC(C)[C@H]2CCC3=Cc4c(cc(C)oc4=O)O[C@H]3C2)cc(OC)c1O (mixture of isomers) | 1.26 | > 39.7 | > 50 |  |  |  |  | 
7 | Cc1cc2c(c(=O)o1)C=C1CC[C@H](C(C)CNCc3ccc(C=O)cc3)C[C@@H]1O2 (mixture of isomers) | 6.41 | 6.15 | 39.4 |  |  |  |  | 
8 | COc1ccc(CNCC(C)[C@H]2CCC3=Cc4c(cc(C)oc4=O)O[C@H]3C2)cc1 (single isomer, unassigned) | 2.77 | > 18.1 | > 50 |  |  |  |  | 
9 | Cc1cc2c(c(=O)o1)C=C1CC[C@H](C(C)CNCc3ccccc3)C[C@@H]1O2 (mixture of isomers) | 3.24 | 11.5 | 37.3 |  |  |  |  | 
10 | Cc1cc2c(c(=O)o1)C=C1CC[C@H](C(C)CNCc3ccc(N(C)C)cc3)C[C@@H]1O2 (mixture of isomers) | 4.36 | 8.76 | 38.2 |  |  |  |  | 
11 | Cc1cc2c(c(=O)o1)C=C1CC[C@H](C(C)CNCc3ccc(O)c4ccccc34)C[C@@H]1O2 (mixture of isomers) | 0.145 |  | 13.7 | 0.6 | 1.3 |  |  | 
12 | COc1ccc(CNCC(C)[C@H]2CCC3=Cc4c(cc(C)oc4=O)O[C@H]3C2)cc1O (mixture of isomers) | 1.56 | > 32.1 | > 50 |  |  |  |  | 
13 | Cc1cc2c(c(=O)o1)C=C1CC[C@H](C(C)Cn3cnc(N)c4ncnc3-4)C[C@@H]1O2 (stereo not given in full) | 0.12 | 325 | 39 | 0.6 | 0.9 | 33 | 1.2 | 
14 | Cc1cc2c(c(=O)o1)C=C1CC[C@H](C(C)CNC(=O)c3ccccc3O)C[C@@H]1O2 (stereo not given in full) | 6.25 | 1.07 | 6.69 |  |  |  |  | 
15 | Cc1cc2c(c(=O)o1)C=C1CC[C@H](C(C)CNCc3ccc(O)c(Br)c3)C[C@@H]1O2 (mixture of isomers) | 0.639 | > 78.2 | > 50 |  |  |  |  | 
16 | Cc1cc2c(c(=O)o1)C=C1CC[C@H](C(C)CNCc3ccc(O)cc3)C[C@@H]1O2 (mixture of isomers) | 0.07 |  | 37 | 0.6 | 1.1 |  |  | 
17 | Cc1cc2c(c(=O)o1)C=C1CC[C@H](C(C)CNCc3ccc(O)c(F)c3)C[C@@H]1O2 (mixture of isomers) | 0.067 | > 746 | > 50 |  | 2.2 | > 28 | 1.8 | 
18 | Cc1cc2c(c(=O)o1)C=C1CC[C@H](C(C)CNCc3cc(O)cc4ccccc34)C[C@@H]1O2 (mixture of isomers) | 0.586 | 31.1 | 18.2 |  |  |  |  | 
19 | CCCCCCCCCCC(C)(C)C(=O)Nc1c(OC)cc(OC)cc1OC |  |  |  |  |  |  |  | inactive
20 | Cc1cc2c(c(=O)o1)C=C1CC[C@H](C(C)CNCc3ccccc3O)C[C@@H]1O2 (mixture of isomers) | 2.44 | 12.6 | 30.7 |  |  |  |  | 
21 | Cc1cc2c(c(=O)o1)C=C1CC[C@H](C(C)CNCc3ccc4cc(O)ccc4c3)C[C@@H]1O2 (mixture of isomers) | 0.459 | 52.5 | 24.1 |  |  |  |  | 
22 | Cc1cc2c(c(=O)o1)C=C1CC[C@H](C(C)CNCc3ccc(CO)cc3)C[C@@H]1O2 (mixture of isomers) | 0.101 | > 495 | > 50 |  | 2.5 | > 36 | 1.4 | 
23 | Cc1cc2c(c(=O)o1)C=C1CC[C@H](C(C)CNCc3ccc(Cl)cc3)C[C@@H]1O2 (mixture of isomers) | 2.79 | 17.2 | 48 |  |  |  |  | 
24 | COc1cc(CNCC(C)[C@H]2CCC3=Cc4c(cc(C)oc4=O)O[C@H]3C2)ccc1O (mixture of isomers) | 0.242 | 109 | 26.3 |  |  |  |  | 
25 | Cc1cc2c(c(=O)o1)C=C1CC[C@H](C(C)CNCc3ccc4c(c3)OCO4)C[C@@H]1O2 (mixture of isomers) | 1.18 | > 42.4 | > 50 |  |  |  |  | 
26 | COC(=O)c1ccc(CNCC(C)[C@H]2CCC3=Cc4c(cc(C)oc4=O)O[C@H]3C2)cc1 (mixture of isomers) | 0.769 | > 65 | > 50 |  |  |  |  | 
27 | Cc1cc2c(c(=O)o1)C=C1CC[C@H](C(C)CNCc3ccc(C#N)cc3)C[C@@H]1O2 (mixture of isomers) | > 50 |  | > 50 |  |  |  |  | 
28 | Cc1cc2c(c(=O)o1)C=C1CC[C@H](C(C)CNCc3ccc(OCc4ccccc4)c(OCc4ccccc4)c3)C[C@@H]1O2 (mixture of isomers) | 0.662 | 14.2 | 9.38 |  |  |  |  | 
29 | CC(=O)Oc1ccccc1C(=O)NCC(C)[C@H]1CCC2=Cc3c(cc(C)oc3=O)O[C@H]2C1 (mixture of isomers) | > 50 |  | 8.35 |  |  |  |  | 
